# From PubChem
# ERAP1 inh = inhibitors of human ERAP1 aminopeptidase; recombinant ERAP1, Leu-AMC fluorescence, 60 min; inhibition, % at 10.7 µM; 340,000 compounds, 0.15% hits;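 active = mean replicate inhibition of at least 30%, or all replicates individually reaching that 30% level; inactive = mean below 30% and not every replicate reaching it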;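 also: 0% = neutral control wells and 100% = L-leucinethiol positive control wells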
# PglD inh = blocks C. jejuni PglD acetyltransferase activity; purified PglD enzyme, DTNB colorimetric CoA detection; AID 602405; inhibition, % at 12.5 µM; 360,000 compounds, 0.098% hits; in the data active = inhibition above about 16%, passing the limit was not always enough
# SIRT5 inh = blocks human SIRT5 desuccinylation of peptide; Q9NXA8; Purified SirT5, succinyl-peptide AMC, trypsin-coupled fluorescence; inhibition, % at 15 µM; 330,000 compounds, 1.1% hits; in the data active = inhibition above about 15%
# E-selectin induc = E-selectin induction on HUVECs; activation, % at 7.58 µM; P16581; 260,000 compounds, 0.37% hits; AID 686992; HUVEC E-selectin immunofluorescence imaging; normalized: neutral wells 0, TNF-alpha wells 100;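 active = mean E-selectin-positive cell signal at least 10% of the positive control, reached in at least 60% of replicates, without over 20% cell loss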
# Target sequence (P16581 whole entry, looked up): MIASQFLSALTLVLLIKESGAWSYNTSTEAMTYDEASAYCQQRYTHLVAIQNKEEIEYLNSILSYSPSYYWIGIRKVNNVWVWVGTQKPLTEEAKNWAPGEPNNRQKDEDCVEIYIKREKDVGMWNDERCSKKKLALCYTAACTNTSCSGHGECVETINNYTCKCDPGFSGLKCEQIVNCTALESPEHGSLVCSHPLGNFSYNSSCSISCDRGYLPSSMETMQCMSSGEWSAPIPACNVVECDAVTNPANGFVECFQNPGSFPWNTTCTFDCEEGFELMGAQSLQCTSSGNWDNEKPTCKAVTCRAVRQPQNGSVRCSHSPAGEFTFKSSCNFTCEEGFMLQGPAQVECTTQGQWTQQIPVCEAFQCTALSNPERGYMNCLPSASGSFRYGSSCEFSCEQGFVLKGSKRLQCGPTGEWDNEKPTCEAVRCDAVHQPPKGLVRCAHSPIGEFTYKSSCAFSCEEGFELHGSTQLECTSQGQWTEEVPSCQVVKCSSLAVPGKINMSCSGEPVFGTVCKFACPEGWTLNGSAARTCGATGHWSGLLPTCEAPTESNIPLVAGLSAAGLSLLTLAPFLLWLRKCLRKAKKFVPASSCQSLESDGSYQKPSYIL
#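 Test system: HUVEC | Signal: Immunofluorescence imaging | Read-out: Percent E-selectin-positive cells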
# DENV2 CPE = protects cells from dengue virus 2 cytopathic effect. CPE inhibition, % at 9.99 µM. DENV2-infected cells, cytopathic effect rescue, plate reader. 350,000 compounds, 1.7% hits; in the data active = CPE inhibition above about 20%, passing the limit was not always enough; tested in BHK-21 cells;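 also: 0% = median of neutral control wells and 100% = median of positive control wells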
# * marks the source's active call; other numbers are inactive results; ? = inconclusive; nt = not tested or not shown; ! = not confirmed by another sample. In the library only some 2.5% were active in any assay of this set; here they are far more common.
SMILES,ERAP1 inh,PglD inh,SIRT5 inh,E-selectin induc,DENV2 CPE
CCc1ccccc1NC(=O)c1cccc(NC(=O)/C=C/c2ccco2)c1,nt,-3,nt,-1,nt
O=C(NCc1ccncc1)C(=O)NCC1OCCN1S(=O)(=O)c1ccccc1 (stereo unspecified),-4,2,nt,1,?
O=C(c1ccccc1)N1CCN(C(=O)c2ccc3c(c2)OCO3)CC1,-2,-3,-4,0,-6
O=C(c1cccc(N2CCCC2=O)c1)N1CCN(c2cccc(Cl)c2)CC1,nt,11,nt,nt,nt
CCOC(=O)c1c(NC(=O)c2ccno2)c2cc([N+](=O)[O-])ccc2n1C,-3,nt,-2,nt,84*
N#C[C@H]1[C@H](c2ccc(C#CC3CCCC3)cc2)[C@@H](CO)N1S(=O)(=O)c1ccccc1,4,1,-3,-1,-6
COc1ccc(NC(=O)C2CCC(CNS(=O)(=O)c3cccs3)CC2)cc1OC (stereo unspecified),-3,nt,-2,-1,31*
N#C[C@@H]1[C@@H](c2ccccc2C2=CCCCC2)[C@H](CO)N1C(=O)NC1CCCC1,1,nt,7,0,73*
COc1ccc(C(=S)N2CCOCC2)cc1OC(=O)c1ccccc1,0,5,-4,0,24*
C[C@H](CO)N1C[C@H](C)[C@@H](CN(C)CC2CC2)Oc2c(NC(=O)Nc3ccc4c(c3)OCO4)cccc2C1=O,-11,nt,2,0,-5
COc1ccccc1C(=O)Nc1ccc2[nH]ncc2c1,-1,2,-1,nt,1
CC(C)CNC(=O)c1[nH]c(C(F)(F)F)nc1-c1ccccc1,0,11,-2,0,4
Cc1cccc(S(=O)(=O)N(C)C[C@H]2OCc3cn(nn3)CCCC(=O)N([C@@H](C)CO)C[C@@H]2C)c1,-3,0,-2,0,47*!
COc1ccc(NC(=O)Nc2cccc3c2O[C@@H](CN(C)C(=O)Nc2ccc4c(c2)OCO4)[C@H](C)CN([C@@H](C)CO)C3=O)cc1,-4,1,8,0,-3
C[C@H](NC(=O)C[C@H]1CC[C@H]2[C@H](COc3ccc(NS(=O)(=O)c4ccc(Cl)cc4)cc3C(=O)N2C)O1)c1ccccc1,0,0,-2,128*,8
O=C(NCCS(=O)(=O)N1CCN(c2ccccc2)CC1)C1CC1,-3,0,-9,4,104*
Cc1nc(NC(=O)c2ccccc2)sc1Cc1ccc2c(c1)OCO2,4,-2,-3,nt,-1
O=C(CC1SC(=O)N(c2ccccc2)C1=O)Nc1cccc2ccccc12 (stereo unspecified),-2,3,4,nt,0
COc1ccc(C)cc1S(=O)(=O)n1ccnc1C,1,-2,112*,nt,-5
C[C@H](CO)N1C[C@H](C)[C@H](CN(C)CC2CCCCC2)Oc2ccc(NC(=O)NC3CCCCC3)cc2C1=O,3,-2,-2,nt,29*
COc1ccc(S(=O)(=O)Nc2cc3c4c(c2)CCN4C(=O)CC3)cc1,0,-3,-1,nt,60*
CCN(CC)S(=O)(=O)c1ccc(N2CCOCC2)c(NC(=O)c2ccc3c(c2)OCCO3)c1,2,nt,2,2,-3
C[C@@H]1CN([C@H](C)CO)C(=O)c2cc(NC(=O)Nc3ccc(C(F)(F)F)cc3)ccc2O[C@H]1CN(C)S(=O)(=O)c1ccccc1,-6,2,-1,-2,33*
OC(COC(c1ccc(F)cc1)c1ccc(F)cc1)CN1CCCC1 (stereo unspecified),1,-7,-2,0,41*
COc1ccccc1S(=O)(=O)Cc1ccc(C(=O)N2CCN(c3cccc(Cl)c3)CC2)o1,nt,3,nt,nt,nt
COc1ccccc1-c1ccc2c(c1)O[C@H](CN(C)S(=O)(=O)c1ccccc1)[C@H](C)CN([C@H](C)CO)S2(=O)=O,6,-5,2,0,-6
Cc1ccccc1S(=O)(=O)N1CC[C@@H]2[C@H]1c1cc(-c3cccc(F)c3)ccc1N(C)[C@H]2CO,nt,0,nt,0,22*
C[C@@H]1CN([C@@H](C)CO)C(=O)c2cc(NS(=O)(=O)c3ccc(F)cc3)ccc2O[C@H]1CN(C)C(=O)NC1CCCCC1,2,3,1,?,35*
